According to paper PMC9753534 (ACS Omega, 2022):

Experiments:
MCF-7 cell line = experiment: MTT antiproliferative test, MCF-7; type: cell-based; conditions: Homo sapiens, MCF7, read-out: IC50 (n = 3), antiproliferative effect vs MCF-7
A549 cell line = experiment: MTT antiproliferative test, A549; type: cell-based; conditions: Homo sapiens, A549, read-out: IC50 (n = 3), antiproliferative effect vs A549
EGFR^WT = EGFR^WT (Homo sapiens, UniProt P00533); experiment: HTRF kinase inhibitory assay, EGFR^WT; type: biochemical
EGFR^T790M = EGFR^T790M (Homo sapiens, UniProt P00533, T790M); experiment: biochemical; type: biochemical
[1] = Antioxidant activity by ABTS method; conditions: absorbance at 734 nm
Procedure, shortened: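 ABTS radical cation was generated by mixing ammonium peroxodisulfate (65 mmol/dm3) with ABTS in phosphate buffer pH 7.4 and leaving it overnight. The stock was diluted in phosphate buffer pH 7.4 and A734 was read. Test compound was added after 1 min, mixed, and A734 was re-read. Results are expressed as trolox equivalents from a linear trolox calibration (absorbance decrease vs concentration).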

`Nc1c(-c2nnn[nH]2)sc2sc(-c3nnn[nH]3)c(N)c12` [Compound 7, 2,5-Di(1H-tetrazol-5-yl)thieno[2,3-b]thiophene-3,4-diamine] gave an IC50 (MCF-7 cell line) of 17.3 ± 0.71 µM, an IC50 (A549 cell line) of 8.27 ± 0.16 µM and an IC50 (EGFR^WT) of 3.27 ± 0.16 µM. It also gave an IC50 (EGFR^T790M) of 16.3 ± 0.61 µM.

With `C#Cc1cccc(Nc2ncnc3cc(OCCOC)c(OCCOC)cc23)c1` [erlotinib, reference compound] the IC50 (MCF-7 cell line) was 21.8 ± 1.85 µM and the IC50 (A549 cell line) was 19.3 ± 1.85 µM.

With `N=c1c2sc3sc4c(=N)n(-c5ccccc5)c(=O)[nH]c4c3c2[nH]c(=O)n1-c1ccccc1` [Compound 5, 1,8-Diimino-2,7-diphenyl-1,4,7,8-tetrahydro-2H,5H-9,10-dithia-2,4,5,7-tetraaza-indeno[1,2-a]indene-3,6-dione] the IC50 (MCF-7 cell line) was 17.3 ± 0.71 µM, the IC50 (A549 cell line) was 7.54 ± 0.32 µM and the IC50 (EGFR^WT) was 2.02 ± 0.12 µM. The IC50 (EGFR^T790M) was 15.1 ± 0.51 µM and the “radical scavenging activity (ABTS)” value [1] was 70%.

`N#Cc1sc2sc(C#N)c(N)c2c1N` [Compound 1, 3,4-diaminothieno[2,3-b]thiophene-2,5-dicarbonitrile] gave an IC50 (MCF-7 cell line) of 8.57 ± 0.31 µM, an IC50 (A549 cell line) of 5.09 ± 0.15 µM and an IC50 (EGFR^WT) of 0.29 ± 0.05 µM. The IC50 (EGFR^T790M) was 7.89 ± 0.31 µM and the “times the activity of gefitinib vs EGFR^T790M” value (EGFR^T790M; ratio of IC50 vs gefitinib) was 2.71 times.
